# Test results: paper PMC6220361 (Molecular Pharmaceutics, 2018)
# Read-outs that look alike come from different tables or passages of the source.
# What was measured:
# SP1–7 binding site [1] = conditions: read-out: binding; rat ventral tegmental area; cited from earlier work
# Caco-2 cell monolayer = conditions: cited from earlier work
# SP1–7 binding site [2] = test: Dynamic PET imaging, blocking experiments; assay type: in vivo, Wistar rats
# Summary of the method: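 Healthy male Wistar rats (200–320 g) under isoflurane (3% induction, 1–2.5% maintenance, in oxygen). A 5 min CT or 15 min MRI preceded the i.v. tail-vein tracer bolus and a 60 min dynamic PET scan. Blockers were SP1–7 (5% DMSO in saline), 185 nmol·kg–1 i.p. 15 min before, or the unlabeled tracer analogue (20% EtOH in saline), 3 μmol·kg–1 slow i.v. 3 or 20 min before. Read-out was manual brain/spinal cord ROI SUV ± SD.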
# [3] = mouse plasma; cited from earlier work
# SP1–7 binding site [4] = conditions: rat spinal cord membranes preparation; cited from earlier work
# [5] = blocker i.p. 185 nmol·kg^–1, 15 min prior to tracer
# [6] = self-blocking, i.v. 3 μmol·kg^–1, 3 min prior to tracer
compound,measurement,setting,value
H-Arg-Pro-Lys-Pro-Gln-Gln-Phe-OH (H-RPKPQQF-OH) [SP1–7],Ki,SP1–7 binding site [1],3.9 nM
same,permeability,Caco-2 cell monolayer,failed to display any measurable permeability
same,blocking of [^11C]1 brain uptake,SP1–7 binding site [2]; [5],did not block brain uptake
same,blocking of [^11C]1 spinal cord uptake,SP1–7 binding site [2]; [5],moderate blocking
same,in vitro half-life,[3],4.4 min
"NC(=O)[C@H](Cc1ccccc1)NC(=O)OCc1ccccc1 [compound 1, (S)-Benzyl (1-Amino-1-oxo-3-phenylpropan-2-yl)carbamate]",Ki,SP1–7 binding site [4],5.2 nM
same,blocking of [^11C]1 brain uptake,"SP1–7 binding site [2]; blocker i.v. 3 μmol·kg^–1, 20 min prior to tracer",did not block brain uptake
same,blocking of [^11C]1 spinal cord uptake,"SP1–7 binding site [2]; self-blocking, 3 or 20 min prior to tracer injection",did not show any blocking
"NC(=O)[C@@H](Cc1ccccc1)NC(=O)OCc1ccccc1 [compound 2, (R)-Benzyl (1-Amino-1-oxo-3-phenylpropan-2-yl)carbamate]",blocking of [^11C]2 brain uptake,SP1–7 binding site [2]; [6],did not show any blocking effect
same,blocking of [^11C]2 spinal cord uptake,SP1–7 binding site [2]; [6],did not show any blocking effect
